According to ChEMBL document CHEMBL4665666, “Discovery and characterization of trypanocidal cysteine protease inhibitors from the 'malaria box'” (Eur J Med Chem, 2019):
Calls of active or inactive are those of the source. The rule behind the calls is not given here.

Key:
[1] = target: Cruzipain (Trypanosoma cruzi) (UniProt P25779); assay: Inhibition of recombinant Trypanosoma cruzi cruzain at 5 uM using Z-FR-AMC as substrate and measured at 12 sec interval for 5 mins without preincubation by fluorimetric analysis relative to control
Chain of Cruzipain (Trypanosoma cruzi) (P25779 123-467 limits assumed): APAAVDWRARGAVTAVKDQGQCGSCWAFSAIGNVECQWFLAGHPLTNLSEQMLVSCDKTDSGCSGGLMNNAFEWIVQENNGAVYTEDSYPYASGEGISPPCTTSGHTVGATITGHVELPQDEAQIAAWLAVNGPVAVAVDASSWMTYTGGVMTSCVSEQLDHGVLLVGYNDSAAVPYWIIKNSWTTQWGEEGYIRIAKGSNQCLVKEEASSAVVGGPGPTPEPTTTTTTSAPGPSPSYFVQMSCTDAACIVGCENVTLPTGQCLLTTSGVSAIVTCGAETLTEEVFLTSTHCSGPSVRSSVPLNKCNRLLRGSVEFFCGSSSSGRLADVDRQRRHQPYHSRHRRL
Method in brief: (§1)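 Recombinant rhodesain or cruzain (1 nM) in 0.1 M sodium acetate pH 5.5, 0.01% Triton X-100, 1 mM β-mercaptoethanol. Compound at a single concentration, either without or after 10 min enzyme pre-incubation. Inhibition is relative to DMSO, with E-64 as positive control. Done in duplicate (primary screen) or triplicate.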

[2] = target: Cruzipain (Trypanosoma cruzi) (UniProt P25779); assay: Inhibition of recombinant Trypanosoma cruzi cruzain at 5 uM using Z-FR-AMC as substrate preincubated for 10 mins followed by substrate addition and measured at 12 sec interval for 5 mins by fluorimetric analysis relative to control; conditions: time 15.0 min; method in brief: as §1
[3] = target: Rhodesain (Trypanosoma brucei rhodesiense) (UniProt Q95PM0); assay: Inhibition of recombinant Trypanosoma brucei rhodesain expressed in Pichia pastoris at 5 uM using Z-FR-AMC as substrate and measured at 12 sec interval for 5 mins without preincubation by fluorimetric analysis relative to control; method in brief: as §1
Chain of Rhodesain (Trypanosoma brucei rhodesiense) (Q95PM0 1-450): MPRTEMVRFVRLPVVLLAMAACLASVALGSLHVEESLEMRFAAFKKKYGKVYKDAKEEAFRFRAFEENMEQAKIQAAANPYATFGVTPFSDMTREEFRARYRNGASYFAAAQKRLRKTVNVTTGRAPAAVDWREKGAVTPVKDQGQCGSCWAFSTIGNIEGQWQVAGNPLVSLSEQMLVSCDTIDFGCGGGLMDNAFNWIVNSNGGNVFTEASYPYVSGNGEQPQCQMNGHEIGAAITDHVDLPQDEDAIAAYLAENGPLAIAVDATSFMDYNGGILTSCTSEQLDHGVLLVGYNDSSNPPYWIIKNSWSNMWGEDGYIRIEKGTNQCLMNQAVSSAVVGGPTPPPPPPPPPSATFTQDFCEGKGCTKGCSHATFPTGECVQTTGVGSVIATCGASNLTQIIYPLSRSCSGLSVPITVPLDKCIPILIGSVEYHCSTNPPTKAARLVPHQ

[4] = target: Rhodesain (Trypanosoma brucei rhodesiense) (UniProt Q95PM0); assay: Inhibition of recombinant Trypanosoma brucei rhodesain expressed in Pichia pastoris at 5 uM using Z-FR-AMC as substrate preincubated for 10 mins followed by substrate addition and measured at 12 sec interval for 5 mins by fluorimetric analysis relative to control; conditions: time 15.0 min; method in brief: as §1
[5] = target: Cruzipain (Trypanosoma cruzi) (UniProt P25779); assay: Inhibition of recombinant Trypanosoma cruzi cruzain at 10 uM using Z-FR-AMC as substrate and measured at 12 sec interval for 5 mins without preincubation by fluorimetric analysis relative to control
Method in brief: as §1, with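 “pre-incubation. Z-FR-AMC 2.5 µM, read at 340/440 nm every 12 s for 5 min.” for “pre-incubation.”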

[6] = target: Cruzipain (Trypanosoma cruzi) (UniProt P25779); assay: Inhibition of recombinant Trypanosoma cruzi cruzain at 10 uM using Z-FR-AMC as substrate preincubated for 10 mins followed by substrate addition and measured at 12 sec interval for 5 mins by fluorimetric analysis relative to control; conditions: time 15.0 min
Method in brief: as §1, with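 “pre-incubation. Z-FR-AMC 2.5 µM, read at 340/440 nm every 12 s for 5 min.” for “pre-incubation.”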

[7] = target: Rhodesain (Trypanosoma brucei rhodesiense) (UniProt Q95PM0); assay: Inhibition of recombinant Trypanosoma brucei rhodesain expressed in Pichia pastoris at 10 uM using Z-FR-AMC as substrate and measured at 12 sec interval for 5 mins without preincubation by fluorimetric analysis relative to control
Method in brief: as §1, with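 “pre-incubation. Z-FR-AMC 2.5 µM, read at 340/440 nm every 12 s for 5 min.” for “pre-incubation.”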

[8] = target: Rhodesain (Trypanosoma brucei rhodesiense) (UniProt Q95PM0); assay: Inhibition of recombinant Trypanosoma brucei rhodesain expressed in Pichia pastoris at 10 uM using Z-FR-AMC as substrate preincubated for 10 mins followed by substrate addition and measured at 12 sec interval for 5 mins by fluorimetric analysis relative to control; conditions: time 15.0 min
Method in brief: as §1, with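 “pre-incubation. Z-FR-AMC 2.5 µM, read at 340/440 nm every 12 s for 5 min.” for “pre-incubation.”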

[9] = target: Cruzipain (Trypanosoma cruzi) (UniProt P25779); assay: Inhibition of recombinant Trypanosoma cruzi cruzain at 100 uM using Z-FR-AMC as substrate and measured at 12 sec interval for 5 mins without preincubation by fluorimetric analysis relative to control
Method in brief: as §1, with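 “pre-incubation. Z-FR-AMC 2.5 µM, read at 340/440 nm every 12 s for 5 min.” for “pre-incubation.”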

[10] = target: Cruzipain (Trypanosoma cruzi) (UniProt P25779); assay: Inhibition of recombinant Trypanosoma cruzi cruzain at 100 uM using Z-FR-AMC as substrate preincubated for 10 mins followed by substrate addition and measured at 12 sec interval for 5 mins by fluorimetric analysis relative to control; conditions: time 15.0 min
Method in brief: as §1, with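 “pre-incubation. Z-FR-AMC 2.5 µM, read at 340/440 nm every 12 s for 5 min.” for “pre-incubation.”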

[11] = target: Rhodesain (Trypanosoma brucei rhodesiense) (UniProt Q95PM0); assay: Inhibition of recombinant Trypanosoma brucei rhodesain expressed in Pichia pastoris at 100 uM using Z-FR-AMC as substrate and measured at 12 sec interval for 5 mins without preincubation by fluorimetric analysis relative to control
Method in brief: (§2)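 Run with no pre-incubation or with 10 min enzyme-compound pre-incubation. Fluorescence read at 340/440 nm. Concentration was set by solubility under assay conditions. Inhibition is against DMSO, with E-64 as positive control; triplicate.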

[12] = target: Rhodesain (Trypanosoma brucei rhodesiense) (UniProt Q95PM0); assay: Inhibition of recombinant Trypanosoma brucei rhodesain expressed in Pichia pastoris at 100 uM using Z-FR-AMC as substrate preincubated for 10 mins followed by substrate addition and measured at 12 sec interval for 5 mins by fluorimetric analysis relative to control; conditions: time 15.0 min; method in brief: as §2
Cruzipain [13] = target: T1, Cruzipain (Trypanosoma cruzi, UniProt P25779); assay: Inhibition of recombinant Trypanosoma cruzi cruzain using Z-FR-AMC as substrate and measured at 12 sec interval for 5 mins without preincubation by fluorimetric analysis
T1 sequence (P25779 whole entry): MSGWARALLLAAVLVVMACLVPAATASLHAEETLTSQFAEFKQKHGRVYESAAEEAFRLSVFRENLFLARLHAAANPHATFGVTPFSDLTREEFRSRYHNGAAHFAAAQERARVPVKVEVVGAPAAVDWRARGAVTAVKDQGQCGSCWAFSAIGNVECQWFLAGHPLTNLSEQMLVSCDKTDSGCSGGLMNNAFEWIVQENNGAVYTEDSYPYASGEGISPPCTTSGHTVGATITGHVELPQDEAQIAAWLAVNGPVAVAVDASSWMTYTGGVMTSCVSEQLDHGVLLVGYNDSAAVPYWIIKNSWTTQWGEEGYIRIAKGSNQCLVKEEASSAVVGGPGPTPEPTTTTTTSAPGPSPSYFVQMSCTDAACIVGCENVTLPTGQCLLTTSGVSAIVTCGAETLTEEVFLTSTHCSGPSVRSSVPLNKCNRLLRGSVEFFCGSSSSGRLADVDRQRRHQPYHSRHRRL
Method in brief: (§3)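 Cruzain (recombinant, 1 nM) in 0.1 M sodium acetate pH 5.5 with 0.01% Triton X-100 and 1 mM β-mercaptoethanol; Z-FR-AMC 2.5 µM, read at 340/440 nm every 12 s for 5 min, with or without 10 min enzyme–compound pre-incubation. […] For mechanism and Ki, 0.3–20.0 µM substrate and five inhibitor levels were used, with Lineweaver-Burk plots.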

Rhodesain [14] = target: T2, Rhodesain (Trypanosoma brucei rhodesiense, UniProt Q95PM0); assay: Inhibition of recombinant Trypanosoma brucei rhodesain expressed in Pichia pastoris using Z-FR-AMC as substrate and measured at 12 sec interval for 5 mins without preincubation by fluorimetric analysis
T2 sequence (Q95PM0 whole entry): as the sequence (Q95PM0 1-450) above
Method in brief: (§4)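 Rhodesain (1 nM) with Z-FR-AMC (2.5 µM) in 0.1 M sodium acetate pH 5.5, 0.01% Triton X-100, 1 mM β-mercaptoethanol, with or without 10 min enzyme-compound pre-incubation. Fluorescence read at 340/440 nm. IC50 by four-parameter nonlinear regression from at least six concentrations in triplicate, with at least two independent runs. Mean ± SEM reported.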

[15] = target: Cruzipain (Trypanosoma cruzi) (UniProt P25779); assay: Inhibition of recombinant Trypanosoma cruzi cruzain at 50 uM preincubated for 10 mins in presence of 0.1% Triton X-100 relative to control
Method in brief: (§5)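 To test detergent sensitivity, cruzain was pre-incubated 10 min at room temperature with compound with no Triton X-100, 0.01% or 0.1% Triton X-100. Cleavage of Z-FR-AMC was then followed at pH 5.5 in acetate buffer. Percent inhibition was compared across detergent levels.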

[16] = target: Cruzipain (Trypanosoma cruzi) (UniProt P25779); assay: Inhibition of recombinant Trypanosoma cruzi cruzain at 50 uM preincubated for 10 mins in presence of 0.01% Triton X-100 relative to control; method in brief: as §5
[17] = target: Cruzipain (Trypanosoma cruzi) (UniProt P25779); assay: Inhibition of recombinant Trypanosoma cruzi cruzain at 50 uM preincubated for 10 mins in absence of Triton X-100 relative to control; method in brief: as §5
[18] = target: Cruzipain (Trypanosoma cruzi) (UniProt P25779); assay: Inhibition of recombinant Trypanosoma cruzi cruzain at 50 uM preincubated with BSA for 5 mins followed by incubation with enzyme for 5 mins followed by substrate addition relative to control; conditions: time 10.0 min
Method in brief: (§6)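 For BSA sensitivity, compound was held 5 min with BSA (2 mg/mL in 0.001% Triton X-100), then 5 min with 1 nM cruzain, before substrate was added and activity monitored. Parallel runs omitted BSA under otherwise identical conditions.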

[19] = target: Cruzipain (Trypanosoma cruzi) (UniProt P25779); assay: Inhibition of recombinant Trypanosoma cruzi cruzain at 50 uM preincubated with enzyme for 5 mins followed by substrate addition in absence of BSA relative to control; method in brief: as §6
Cruzipain [20] = target: T1, Cruzipain; assay: Competitive inhibition of recombinant Trypanosoma cruzi cruzain by Lineweaver-Burk plot analysis; method in brief: as §3
cathepsin S [21] = target: T3, cathepsin S (Homo sapiens, UniProt P25774); assay: Inhibition of recombinant human cathepsin S expressed in Escherichia coli at 50 uM using Z-VVR-AMC as substrate and measured after 15 mins without preincubation by microplate reader based assay relative to control; conditions: probe Z-VVR-AMC
T3 sequence (P25774 whole entry): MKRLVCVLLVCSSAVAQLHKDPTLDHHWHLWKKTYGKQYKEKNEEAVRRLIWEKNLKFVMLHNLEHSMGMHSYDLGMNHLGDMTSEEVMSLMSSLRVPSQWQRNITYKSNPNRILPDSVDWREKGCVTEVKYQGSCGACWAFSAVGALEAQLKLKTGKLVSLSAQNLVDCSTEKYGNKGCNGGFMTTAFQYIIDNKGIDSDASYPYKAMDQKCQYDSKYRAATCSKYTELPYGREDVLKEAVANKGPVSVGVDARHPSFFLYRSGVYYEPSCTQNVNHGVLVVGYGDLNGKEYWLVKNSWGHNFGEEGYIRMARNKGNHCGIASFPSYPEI
Method in brief: (§7)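 Run with or without 5 min compound–enzyme pre-incubation. AMC fluorescence at 380/460 nm over 15 min. Inhibition relative to DMSO (2% final); E64 1 µM as positive control. Two independent experiments, each in triplicate.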

cathepsin S [22] = target: T3, cathepsin S; assay: Inhibition of recombinant human cathepsin S expressed in Escherichia coli at 50 uM using Z-VVR-AMC as substrate preincubated for 10 mins followed by substrate addition and measured after 15 mins by microplate reader based assay relative to control; conditions: probe Z-VVR-AMC, in the assay text read “preincubated for 5 mins” for “preincubated for 10 mins”, time 20 min; method in brief: as §7
cathepsin B [23] = target: T4, cathepsin B (Rattus norvegicus, UniProt P00787); assay: Inhibition of rat cathepsin B at 50 uM using Z-FR-AMC as substrate measured after 15 mins without preincubation by microplate reader based assay relative to control; conditions: probe Z-FR-AMC
T4 sequence (P00787 whole entry): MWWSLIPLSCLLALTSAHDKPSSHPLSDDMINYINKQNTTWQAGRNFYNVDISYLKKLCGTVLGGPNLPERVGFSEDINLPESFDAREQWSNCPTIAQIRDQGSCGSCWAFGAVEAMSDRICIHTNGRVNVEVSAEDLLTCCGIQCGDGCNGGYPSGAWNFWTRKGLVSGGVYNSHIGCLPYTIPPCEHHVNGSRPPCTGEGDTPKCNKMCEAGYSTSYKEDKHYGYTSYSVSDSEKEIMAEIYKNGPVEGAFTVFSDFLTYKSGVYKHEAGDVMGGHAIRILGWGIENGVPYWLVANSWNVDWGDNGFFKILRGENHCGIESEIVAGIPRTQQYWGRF
Method in brief: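 Rat cathepsin B (20 nM) at 25°C in 100 mM sodium phosphate, 100 mM NaCl, 1 mM EDTA, 1 mM DTT, 0.01% CHAPS. Compound pre-incubated 0 or 5 min with enzyme; Z-FR-AMC 50 µM, ex 380/em 440 nm, monitored 15 min. Inhibition is versus 2% DMSO, with 1 µM E64 control. Two independent experiments in triplicate.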

Trypanosoma cruzi [24] = assay: Trypanocidal activity against Trypanosoma cruzi Y strain trypomastigotes infected in C57BL/6 mouse peritoneal macrophage assessed as reduction in number of trypomastigotes release at 50 uM and measured after day 3 to day 11 post-infection by Neubauer chamber method; assay type: functional, organism-based; conditions: time 11.0 day
Method in brief: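 Thioglycolate-elicited peritoneal macrophages from female C57BL/6 mice, 2 × 10^5/well, infected 2 h at 37°C with Y strain trypomastigotes at 5:1 (parasite:cell) and washed. They were then held with compound (3.125–50 µM) or IFN-γ 100 ng/mL. Trypomastigotes released into the supernatant were counted in a Neubauer chamber at several days after infection. Three independent experiments, each in triplicate.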

cathepsin B [25] = target: T4, cathepsin B; assay: Inhibition of rat cathepsin B at 50 uM using Z-FR-AMC as substrate preincubated for 5 mins followed by substrate addition and measured after 15 mins by microplate reader based assay relative to control; conditions: probe Z-FR-AMC
Cruzipain [26] = target: T1, Cruzipain; assay: Inhibition of recombinant Trypanosoma cruzi cruzain using Z-FR-AMC as substrate preincubated for 10 mins followed by substrate addition and measured at 12 sec interval for 5 mins by fluorimetric analysis; method in brief: as §3
Rhodesain [27] = target: T2, Rhodesain; assay: Inhibition of recombinant Trypanosoma brucei rhodesain expressed in Pichia pastoris using Z-FR-AMC as substrate preincubated for 10 mins followed by substrate addition and measured at 12 sec interval for 5 mins by fluorimetric analysis; method in brief: as §4
[28] = target: Cruzipain (Trypanosoma cruzi) (UniProt P25779); assay: Inhibition of recombinant Trypanosoma cruzi cruzain at 100 uM preincubated for 10 mins in presence of 0.1% Triton X-100 relative to control; method in brief: as §5
[29] = target: Cruzipain (Trypanosoma cruzi) (UniProt P25779); assay: Inhibition of recombinant Trypanosoma cruzi cruzain at 100 uM preincubated for 10 mins in presence of 0.01% Triton X-100 relative to control; method in brief: as §5
[30] = target: Cruzipain (Trypanosoma cruzi) (UniProt P25779); assay: Inhibition of recombinant Trypanosoma cruzi cruzain at 100 uM preincubated for 10 mins in absence of Triton X-100 relative to control; method in brief: as §5
[31] = target: Cruzipain (Trypanosoma cruzi) (UniProt P25779); assay: Inhibition of recombinant Trypanosoma cruzi cruzain at 100 uM preincubated with BSA for 5 mins followed by incubation with enzyme for 5 mins followed by substrate addition relative to control; conditions: time 10.0 min; method in brief: as §6
[32] = target: Cruzipain (Trypanosoma cruzi) (UniProt P25779); assay: Inhibition of recombinant Trypanosoma cruzi cruzain at 100 uM preincubated with enzyme for 5 mins followed by substrate addition in absence of BSA relative to control; method in brief: as §6
Trypanosoma cruzi [33] = assay: Trypanocidal activity against Trypanosoma cruzi Tulahuen C4 assessed as reduction in parasite viability; assay type: functional, organism-based
[34] = test system: Trypanosoma brucei brucei; assay: Trypanocidal activity against Trypanosoma brucei brucei Squib 427 assessed as reduction in parasite viability; assay type: functional, organism-based

Row | Compound | inhibition [1] | inhibition [2] | inhibition [3] | inhibition [4] | inhibition [5] | inhibition [6] | inhibition [7] | inhibition [8] | inhibition [9] | inhibition [10] | inhibition [11] | inhibition [12] | Activity (Trypanosoma cruzi [24]) | other results
1 | c1ccc(CNc2nc(Nc3ccccc3)nc3ccccc23)cc1 | 70.8% | 82.3% | 67.1% | 82.8% | 62% | 57% | 14% | 9% | 91% | 90% | 85% | 94% | Active | IC50 (Cruzipain [13]): 9 µM; IC50 (Rhodesain [14]): 30 µM; inhibition [15]: 28.1%; inhibition [16]: 89.8%; inhibition [17]: 82.4%; inhibition [18]: 64.4%; inhibition [19]: 70.2%; Ki (Cruzipain [20]): 1.4 µM; inhibition at 0.25 h, 50 µM (cathepsin S [21]): 14.8%; inhibition at 0.25 h, 50 µM (cathepsin S [22]): 4.5%; inhibition at 0.25 h, 50 µM (cathepsin B [23]): 28.6%; inhibition at 0.25 h, 50 µM (cathepsin B [25]): 27.5%
2 | COCCNC(=O)c1ccc(OC2CCN(Cc3ccc(F)c(F)c3)CC2)c(Cl)c1 | 42% | 74.5% | 42.1% | 83.8% | 18% | 66% | 14% | 81% | 29% | 78% | 63% | 75% | Active | IC50 (Cruzipain [26]): 5 µM; IC50 (Rhodesain [27]): 9 µM; inhibition [28]: 78.6%; inhibition [29]: 68.2%; inhibition [30]: 98.3%; inhibition [31]: 64.7%; inhibition [32]: 79.9%; IC50 (Trypanosoma cruzi [33]): 32 µM; IC50 [34]: 32 µM
